Results on 14 compounds are retold here after ChEMBL document CHEMBL1143874, “Diazen-1-ium-1,2-diolated and nitrooxyethyl nitric oxide donor ester prodrugs of anti-inflammatory (E)-2-(aryl)-3-(4-methanesulfonylphenyl)acrylic acids: synthesis, cyclooxygenase inhibition, and nitric oxide release studies” (Bioorg Med Chem, 2008).

pIC50: −log10 of the molar value.

A short description of series [1]: Nitric oxide release in PBS at pH 7.4 in 37 degC after 1.5 hrs. It counts as functional. Also noted: concentration or dose not given beside the values. In outline: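 Test compound at 1.0 · 10^-2 mM in phosphate buffer pH 7.4, incubated 37 °C for 1.5 h. Nitrite was quantified by Griess reaction. % NO released is relative to a theoretical maximum of 2 mol NO/mol for diazeniumdiolates, 1 mol/mol for nitrooxyethyl esters and 3 mol/mol for glycerol trinitrate. Mean of 3 measurements.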

The nature of series [2]: Nitric oxide release in PBS in presence of 5 mM L-cysteine at pH 7.4 in 37 degC after 1.5 hrs. It counts as functional. In outline: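 Phosphate buffer pH 7.4 containing 5.0 mM L-cysteine, with test compound at 1.0 · 10^-2 mM, kept at 37 °C for 1.5 h. Nitrite was determined by Griess reaction. % NO released is relative to a theoretical maximum of 1 mol NO/mol for nitrooxyethyl esters. Mean of 3 measurements.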

Series [3] addresses T1, Prostaglandin G/H synthase 1 (Ovis aries, UniProt P05979).
T1 sequence (P05979 whole entry): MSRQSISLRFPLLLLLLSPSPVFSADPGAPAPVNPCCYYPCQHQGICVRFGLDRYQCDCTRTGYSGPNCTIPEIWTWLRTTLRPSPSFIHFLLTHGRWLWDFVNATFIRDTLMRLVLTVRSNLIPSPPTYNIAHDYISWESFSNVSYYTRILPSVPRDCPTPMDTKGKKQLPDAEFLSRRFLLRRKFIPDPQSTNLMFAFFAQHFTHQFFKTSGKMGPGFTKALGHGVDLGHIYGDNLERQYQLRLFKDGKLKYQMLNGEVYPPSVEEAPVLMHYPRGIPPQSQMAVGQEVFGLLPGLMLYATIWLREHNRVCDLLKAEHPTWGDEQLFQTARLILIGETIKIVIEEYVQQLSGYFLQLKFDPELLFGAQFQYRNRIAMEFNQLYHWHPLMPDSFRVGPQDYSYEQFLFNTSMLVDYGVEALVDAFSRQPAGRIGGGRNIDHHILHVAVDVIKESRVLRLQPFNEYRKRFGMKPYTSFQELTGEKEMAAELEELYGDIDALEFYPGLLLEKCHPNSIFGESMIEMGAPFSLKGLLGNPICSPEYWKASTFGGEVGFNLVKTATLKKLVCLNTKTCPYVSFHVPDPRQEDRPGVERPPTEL
Nature of the series: Inhibition of ovine COX1 by enzyme immunoassay.

The species entered for the next series is Ovis aries. Description: Selectivity index, ratio of IC50 for ovine COX1 to IC50 for ovine COX2. The gist of the method: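 Ovine COX-1 and COX-2 IC50s were measured by enzyme immunoassay kit. Deviation from the mean was <10%. The index is COX-1 IC50/COX-2 IC50.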
Another series relates to Serum. Nature of the series: Nitric oxide in rat serum at pH 7.4 in 37 degC after 1.5 hrs. It counts as ADME, cell-free. Also noted: concentration or dose not given beside the values. To be noted: pH 7.4, 1.5 h. The gist of the method:
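Test compound at 1.0 · 10^-2 mM in phosphate buffer pH 7.4 with 90 µL rat serum added, incubated 37 °C for 1.5 h. Nitrite measured by Griess reaction. % NO released is relative to a theoretical maximum of 2 mol NO/mol for diazeniumdiolates and 1 mol/mol for nitrooxyethyl esters. Mean of 3 measurements.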

In general, pIC50 refers to the IC50 on a negative log10 scale, so that one unit is a factor of ten.

Take `COc1ccc(/C(=C\c2ccc(S(C)(=O)=O)cc2)C(=O)OCCO[N+](=O)[O-])cc1`: the Activity in series [1] was 1.4%; in series [2], 9.2%. The pIC50 in series [3] was 5.96.

In series [3], `CS(=O)(=O)c1ccc(/C=C(/C(=O)O)c2ccccc2)cc1` gave a pIC50 of 5.82. Further, in the series filed under Ovis aries, the Ratio IC50 amounted to 0.5.

Consider `CS(=O)(=O)c1ccc(/C=C(/C(=O)OCCO[N+](=O)[O-])c2ccc(Br)cc2)cc1`, for which the Activity in series [1] was found to be 1%; in series [2] it was 10.1%. Moreover, in series [3], the pIC50 is 6.43.

On to `CS(=O)(=O)c1ccc(/C=C(/C(=O)OCCO[N+](=O)[O-])c2ccc(F)cc2)cc1`, for which the Activity in series [1] worked out at 3.3%; in series [2] it was 7.6%. In addition, the pIC50 in series [3] was 5.80.

In series [3], `CS(=O)(=O)c1ccc(/C=C(/C(=O)O)c2ccc(Br)cc2)cc1` gave a pIC50 of 6.06.

On to `CC(=O)OCO/N=[N+](\[O-])N(C)CCOC(=O)/C(=C/c1ccc(S(C)(=O)=O)cc1)c1ccccc1`, for which the Activity was 4.8% in series [1] and 83% in the series on Serum.

As to `CN(CCO)/[N+]([O-])=N/[O-].[Na+]`, the Activity in series [1] was 84.9%; in the series with Serum, 85%.

Regarding `CS(=O)(=O)c1ccc(/C=C(/C(=O)O)c2ccc(F)cc2)cc1`, the pIC50 in series [3] is 6.40.

Turning to `CS(=O)(=O)c1ccc(/C=C(/C(=O)OCCO[N+](=O)[O-])c2ccccc2)cc1`, the Activity was 3% in series [1] and 8.5% in series [2]. Further, in series [3], the pIC50 is 5.21.

In series [3], `COc1ccc(/C(=C\c2ccc(S(C)(=O)=O)cc2)C(=O)O)cc1` had a pIC50 of 4.50.

Turning to `CC(=O)OCO/N=[N+](\[O-])N(C)CCOC(=O)/C(=C/c1ccc(S(C)(=O)=O)cc1)c1ccc(Br)cc1`, the results for the Activity (in series [1]; with Serum) were 3.5% and 76.2%, respectively.

As to `COc1ccc(/C(=C\c2ccc(S(C)(=O)=O)cc2)C(=O)OCCN(C)/[N+]([O-])=N/OCOC(C)=O)cc1`, the Activity worked out at 3.9% in series [1] and 77.6% with Serum.

Turning to `CC(=O)OCO/N=[N+](\[O-])N(C)CCOC(=O)/C(=C/c1ccc(S(C)(=O)=O)cc1)c1ccc(F)cc1`, the Activity in series [1] worked out at 3.6%; in the series on Serum, 82.1%.

On to `O=[N+]([O-])OCC(CO[N+](=O)[O-])O[N+](=O)[O-]`, for which the figures for the Activity in series [1] and in series [2] were 2.8% and 10.1%, respectively.
